For orientation: Ki means the equilibrium dissociation constant of an inhibitor or competing ligand from its target. What is called IC50 is the point on the concentration scale where inhibition reaches its midpoint. What is called logP is the decadic logarithm of the partition coefficient of the neutral form, usually between octanol and water. Higher therefore signals a more lipophilic compound. In general, Papp refers to the rate of passage across a membrane or cell layer, normalised by area and donor concentration. One may read the Cmax as the highest concentration seen after dosing. Broadly, the bioavailability is dose-corrected exposure relative to a reference, in per cent. Higher therefore signals much systemic uptake. The Kp is the ratio of the level in a tissue or fluid to that in plasma or blood. What is called AUC(0-t) is exposure summed from dosing to a finite time, without extrapolation to infinity. Low values mean low exposure, high ones high exposure. Usually half-life stands for how long it takes for the measured level to halve. A higher half-life goes with slow decline.

SMILES strings stand for the structures.

From ChEMBL document CHEMBL1156317, “Design and synthesis of conformationally constrained N,N-disubstituted 1,4-diazepanes as potent orexin receptor antagonists” (Bioorg Med Chem Lett, 2010) come the findings set out here.

Data set [1] deals with T1, Orexin receptor type 2 (Homo sapiens, UniProt O43614).
T1 sequence (O43614 whole entry): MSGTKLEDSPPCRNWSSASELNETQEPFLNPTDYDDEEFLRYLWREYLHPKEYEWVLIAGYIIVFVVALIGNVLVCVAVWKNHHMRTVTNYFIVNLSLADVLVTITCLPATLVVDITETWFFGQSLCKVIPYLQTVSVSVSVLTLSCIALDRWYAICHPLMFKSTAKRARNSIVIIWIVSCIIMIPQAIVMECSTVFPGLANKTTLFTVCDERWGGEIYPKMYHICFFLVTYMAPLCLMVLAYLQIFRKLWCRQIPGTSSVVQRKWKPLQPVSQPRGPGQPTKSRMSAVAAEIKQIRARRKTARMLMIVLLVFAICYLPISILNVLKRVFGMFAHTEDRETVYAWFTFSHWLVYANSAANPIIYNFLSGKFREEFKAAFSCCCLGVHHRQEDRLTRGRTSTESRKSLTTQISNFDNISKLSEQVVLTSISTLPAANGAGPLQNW
The experiment in a line: Binding affinity to OX2 receptor by radioligand displacement assay. An outline of the steps: (§1)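 Displacement of a high-affinity radioligand bound to human orexin receptors. Values expressed as Ki.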
(Displacement assays read how much labelled ligand stays bound in the presence of the test substance.)

Data set [2] concerns the target T1, Orexin receptor type 2. The experiment in a line: Antagonist activity at OX2 receptor assessed as inhibition of calcium flux by FLIPR assay. In kind it is functional. An outline of the steps:
(§2)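 FLIPR assay on human orexin receptors, with calcium flux as the functional read-out of antagonism. Values expressed as IC50.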

For data set [3], the target named is T2, Orexin/Hypocretin receptor type 1 (Homo sapiens, UniProt O43613).
T2 sequence (O43613 whole entry): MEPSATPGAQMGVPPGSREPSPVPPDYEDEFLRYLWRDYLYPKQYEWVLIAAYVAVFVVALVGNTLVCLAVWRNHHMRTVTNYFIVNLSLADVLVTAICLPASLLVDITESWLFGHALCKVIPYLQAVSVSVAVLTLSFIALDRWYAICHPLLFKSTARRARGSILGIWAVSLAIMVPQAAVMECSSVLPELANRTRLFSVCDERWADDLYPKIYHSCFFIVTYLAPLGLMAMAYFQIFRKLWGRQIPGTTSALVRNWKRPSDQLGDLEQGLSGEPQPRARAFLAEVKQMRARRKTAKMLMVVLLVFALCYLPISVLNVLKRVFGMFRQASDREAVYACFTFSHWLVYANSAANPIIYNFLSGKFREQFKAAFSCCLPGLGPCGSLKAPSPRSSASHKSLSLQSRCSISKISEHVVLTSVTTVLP
Description: Antagonist activity at OX1 receptor assessed as inhibition of calcium flux by FLIPR assay. Format: functional. An outline of the steps:
as §2
In general terms: A change in cytosolic calcium serves as a functional read-out for many receptors and channels.

Data set [4] addresses T2, Orexin/Hypocretin receptor type 1. Description: Binding affinity to OX1 receptor by radioligand displacement assay. An outline of the steps:
as §1

The nature of data set [5]: Lipophilicity, log P of the compound. Format: physicochemical. Particulars: octanol/water.
The nature of data set [6]: Apparent permeability across pig LLC-PK1 cells. Format: ADME, cell-based, Sus scrofa.
Data set [7] can be described thus: Cmax in dog. In kind it is ADME, organism-based, Canis lupus familiaris. The settings on record: in vivo.
Data set [8] can be described thus: Clearance in dog. The settings on record: in vivo. Format: ADME, organism-based, Canis lupus familiaris.
Data set [9] in a line: Oral bioavailability in dog. In kind it is ADME, organism-based, Canis lupus familiaris. Particulars: in vivo.
The nature of data set [10]: Clearance in rat at 10 mg/kg, po and 2 mg/kg, iv. In kind it is ADME, organism-based. Particulars: in vivo. A digest of the protocol:
(§3)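 Rats dosed orally at 10 mpk in VitE-TPGS and intravenously at 2 mpk in DMSO.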

Data set [11] can be described thus: Cmax in rat at 10 mg/kg, po and 2 mg/kg, iv. Format: ADME, organism-based. Particulars: in vivo. An outline of the steps:
as §3

In data set [12] the test system is LLC-PK1. The experiment in a line: Ratio of permeability from basolateral to apical side over apical to basolateral side in pig LLC-PK1 cells expressing MDR1.
A short description of data set [13]: Drug level in Sprague-Dawley rat brain at 2 mg/kg, iv after 30 mins. Format: ADME, organism-based. Also noted: dose 2 mg/kg, route intravenous. Particulars: read-out: Drug uptake. A digest of the protocol:
(§4)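 Rats aged seven to ten weeks, anesthetized with isoflurane (5% in oxygen to induce, 2% by nose cone to maintain), kept at 37 °C. Compound given by tail-vein infusion at 2 mg/kg over 30 min. At the end of infusion, CSF taken from the cisterna magna, then plasma by cardiac puncture, then the brain harvested. All samples frozen on dry ice and analysed for compound levels.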

A short description of data set [14]: Drug level in Sprague-Dawley rat plasma at 2 mg/kg, iv after 30 mins. In kind it is ADME, organism-based. Also noted: dose 2 mg/kg, route intravenous. An outline of the steps: as §4
Data set [15] in a line: Ratio of drug level in brain to plasma in Sprague-Dawley rat at 2 mg/kg, iv after 30 mins. Format: ADME, organism-based. Also noted: dose 2 mg/kg, route intravenous. An outline of the steps:
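Male/female unspecified Sprague–Dawley rats, 7–10 weeks old, under isoflurane anaesthesia (5% induction, 2% maintenance via nose cone) on a 37 °C warming blanket; compound given by tail-vein infusion, 2 mg/kg over 30 min. At end of infusion CSF taken from cisterna magna, plasma by cardiac puncture, brain harvested; samples frozen on dry ice and compound levels measured to give brain/plasma ratio.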

Data set [16] can be described thus: Oral bioavailability in rat at 10 mg/kg. Format: ADME, organism-based. The settings on record: in vivo. A digest of the protocol: as §3
Data set [17] in a line: AUC (0 to 24 hrs) in dog. In kind it is ADME, organism-based, Canis lupus familiaris. On the set-up: time < 24 hr. Particulars: plasma.
The nature of data set [18]: Half life in dog. In kind it is ADME, organism-based, Canis lupus familiaris. The settings on record: in vivo.
A short description of data set [19]: Protein binding in rat. Format: ADME, organism-based. The settings on record: in vivo, read-out: PB (converted).
Data set [20] can be described thus: Half life in rat at 10 mg/kg, po and 2 mg/kg, iv. Particulars: in vivo. Format: ADME, organism-based. A digest of the protocol:
as §3

Data set [21] in a line: AUC (0 to 24 hrs) in rat at 10 mg/kg, po and 2 mg/kg, iv. Format: ADME, organism-based. The settings on record: plasma. An outline of the steps: as §3
Data set [22] is described as follows: Protein binding in human. Particulars: in vivo, read-out: PB (converted). Format: ADME, organism-based.
Data set [23] is described as follows: Drug level in Sprague-Dawley rat CSF at 2 mg/kg, iv after 30 mins. Format: ADME, organism-based. On the set-up: dose 2 mg/kg, route intravenous. Particulars: cerebrospinal fluid, read-out: Drug uptake. A digest of the protocol: as §4

As for `Cc1ccc(-n2nccn2)c(C(=O)N2CC3CC(C2)N(c2ncc4ccccc4n2)C3)c1` (single isomer, unassigned; enantiomer A), the Ki was found to be 0.155 µM in data set [1] and 0.11 µM in data set [4]. For the same compound, the values for the IC50 in data set [2] and in data set [3] were 6.2 µM and 2.5 µM, respectively.
The matching figures for `Cc1ccc(-n2nccn2)c(C(=O)N2CC3CC2CCN3c2ncc3cc(F)ccc3n2)c1` (racemic): 3.5 µM, 1.7 µM, 3.7 µM and 3.9 µM.
The compound `Cc1ccc(-n2nccn2)c(C(=O)N2CC3CC(C2)N(c2ncc4ccccc4n2)C3)c1` (single isomer, unassigned; enantiomer B) showed a log partition coefficient (logP) in [5] of 2.6. Also, the Papp in data set [6] turned out to be 37 ×10⁻⁶ cm/s. In addition, the Cmax in data set [7] stood at 510 nM; in data set [11], 150 nM. For the same compound, the clearance is 24 mL/min/kg in [8] and 45 mL/min/kg in data set [10]. The bioavailability came to 8% in data set [9] and 2% in data set [16]. Further, the Ratio in [12] turned out to be 0.9. For the same compound, the concentration at 0.5 h in data set [13] came out at 690 nM; in data set [14] it was 835 nM; in data set [23], 60 nM. In data set [15], the Kp at 0.5 h came out at 0.8. Further, the results for the Ki in data set [1] and in data set [4] were 0.0009 µM and 0.0007 µM, respectively. For the same compound, the IC50 in [2] was 0.044 µM; in data set [3], 0.024 µM. Besides, in data set [17], the AUC(0-t) at 24 h came to 0.49 µM·h. Further, the figures for the half-life in data set [18] and in data set [20] were 54 min and 42 min, respectively. Further, the results for the fraction unbound in data set [19] and in data set [22] were 0.073 and 0.064, respectively. In addition, the AUC(0-t) in [21] came to 0.23 µM·h.
Turning to `Cc1ccc(-n2nccn2)c(C(=O)N2CCC3CC2CN3c2ncc3cc(F)ccc3n2)c1` (racemic), the Ki in [1] stood at 0.26 µM; in data set [4], 0.87 µM. The IC50 in data set [2] was > 10 µM; in data set [3] it was > 5.7 µM.
Taken in the same sequence, the figures for `Cc1ccc(-n2nccn2)c(C(=O)N2CC3CC2CN(c2ncc4ccccc4n2)C3)c1` (stereo unspecified) were 0.011 µM, 0.012 µM, 0.11 µM and 0.077 µM.
With `Cc1ccc(-n2nccn2)c(C(=O)N2CCCN(c3ncc4ccccc4n3)CC2)c1`, the logP in [5] is 2.91. In addition, the values for the Cmax in data set [7] and in data set [11] were 230 nM and 300 nM, respectively. For the same compound, the values for the clearance in [8] and in data set [10] were 12 mL/min/kg and 53 mL/min/kg, respectively. Also, the bioavailability stood at 16% in data set [9] and 2% in [16]. In addition, the concentration at 0.5 h amounted to 462 nM in data set [13], 664 nM in [14] and 19 nM in data set [23]. In [15], the Kp at 0.5 h amounted to 0.7. Also, the IC50 in data set [2] was found to be 0.027 µM; in [3] it was 0.029 µM. The compound also registered an AUC(0-t) at 24 h in data set [17] of 0.44 µM·h. The half-life in data set [18] was 78 min; in [20], 18 min. Moreover, the fraction unbound in [19] was 0.029; in data set [22] it was 0.024. This compound gave an AUC(0-t) in [21] of 0.19 µM·h.
With `Cc1ccc(-n2nccn2)c(C(=O)N2CC3CC(C2)N(c2ncc4ccccc4n2)C3)c1` (racemic), the Ki in data set [1] amounted to 0.0036 µM; in data set [4], 0.0023 µM. The IC50 in data set [2] amounted to 0.065 µM; in [3], 0.042 µM.
For the compound `Cc1ccc(-n2nccn2)c(C(=O)N2CCCN(c3ncc4cc(F)ccc4n3)CC2)c1`, the Ki in [1] came to 0.0002 µM; in data set [4] it was 0.001 µM. Also, the IC50 in data set [2] stood at 0.027 µM; in data set [3], 0.036 µM.
